Lipid droplet: hepatic lipid droplet formation modulation | AID 1656 | inhibition, % at 6.5 µM | AML12 mouse hepatocytes, oleate lipid droplets, BODIPY imaging | hit rate 0.4% among 240,000;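 active = lipid droplet intensity inhibited by at least 50%, with more than 500 cells counted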
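material = mouse AML12 hepatocyte cell line, fixed after treatment | also added = 100 µM oleic acid challenge | doses = compound at 6.5 µM only | schedule = overnight exposure | technique = Image-based BODIPY and DAPI two-channel analysis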
aDG glyco up: increases alpha dystroglycan glycosylation; Pro5-aDG cells, alpha-DG glycosylation AlphaScreen (IIH6); 0% Pro5, 100% B10-LARGE cell signal; activation, % at 10 µM; hit rate 0.22% among 360,000;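 active = activation of at least 8% versus controls, or a plate z-score of at least 8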;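 note: Pro5 are CHO cells carrying HIG-tagged alpha-DG that lacks glycosylation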
NPR1 activator: GC-A (human) enzyme activation. P16066. hit rate 0.14% among 370,000. AID 1671463. HEK293 GC-A cells, cGMP TR-FRET, EC30 ANP; 0% at EC30 ANP, 100% saturating ANP. activation, % at 10 µM; in the data active = activation above about 40%
JMJD2C inh: blocks human GASC-1 demethylase activity | AID 2099 | inhibition, % at 2.35 µM | hit rate 0.069% among 330,000 | Q9H3R0 | GST-JMJD2C(1-420) H3K9me3 demethylation, DELFIA europium;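 active = more than half of a compound's replicate wells show inhibition beyond 50%, single wells judged on their own value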;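 note: signal counts dimethyl H3K9 product captured on neutravidin plate; 0% = median of DMSO wells and 100% = 0.3 times that DMSO median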
Target sequence (Q9H3R0 1-420 limits assumed): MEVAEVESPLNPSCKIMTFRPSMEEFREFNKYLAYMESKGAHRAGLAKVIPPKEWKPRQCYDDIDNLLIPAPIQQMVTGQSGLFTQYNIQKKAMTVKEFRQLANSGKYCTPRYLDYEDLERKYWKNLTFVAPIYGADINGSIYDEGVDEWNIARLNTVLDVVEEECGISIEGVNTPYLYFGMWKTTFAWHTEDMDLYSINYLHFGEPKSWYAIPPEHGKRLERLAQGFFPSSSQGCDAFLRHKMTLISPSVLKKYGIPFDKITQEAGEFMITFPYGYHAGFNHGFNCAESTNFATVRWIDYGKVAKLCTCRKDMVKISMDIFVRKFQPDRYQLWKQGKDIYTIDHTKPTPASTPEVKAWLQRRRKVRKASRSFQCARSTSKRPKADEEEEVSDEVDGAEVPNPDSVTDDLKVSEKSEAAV
NR3A LBD binder: modulators (binders) of human NR3A ligand-binding domain; NR3A LBD differential scanning fluorimetry, Tm shift; 0% = protein alone, 100% = glycine-bound protein; Tm shift relative to glycine control, % at 25 µM; hit rate 2.5% among 340,000; AID 1259313;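 active = melting temperature shift of at least 10% of the positive control shift, at one fixed dose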
NPR2 activator: GC-B (human) receptor activation; P20594; HEK293-GC-B cells, CNP EC30, cGMP TR-FRET; 0% at EC30 CNP, 100% saturating CNP; activation, % at 10 µM; hit rate 0.11% among 370,000; AID 1920062;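 active = activation at 10 µM reaching about 35% in either raw or pattern-adjusted values, limit read from the data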
Active calls of the source: *. Only some compounds are listed: those with a hit (about 3% of all), similar ones and a draw of the others.

Screening COc1ccc(C(=O)/C=C/c2cn(CN3CCN(C)CC3)c3ccccc23)cc1 returned Lipid droplet 13.9, aDG glyco up 0.6, JMJD2C inh 11.3 and NR3A LBD binder 35.6*.
`Cc1ccc(NNC(=O)C(O)(c2cccc(C(F)(F)F)c2)c2cccc(C(F)(F)F)c2)cc1` gave Lipid droplet -17.9, aDG glyco up 0.5, NPR1 activator 1.3, JMJD2C inh 5.2, NR3A LBD binder 25.8* and NPR2 activator 3.3.
`Clc1ccccc1/C=N/N1CCN(Cc2ccccc2)CC1` gave Lipid droplet 8.6, aDG glyco up -0.1, NPR1 activator 1.9, JMJD2C inh -11.2, NR3A LBD binder 2.0 and NPR2 activator 1.7.
`CC(=O)O[C@]1(C(C)=O)CC[C@H]2[C@@H]3C[C@H](C)C4=CC(=O)CC[C@]4(C)[C@H]3CC[C@@]21C` gave Lipid droplet -44.0, aDG glyco up 0.3, NPR1 activator -5.1, NR3A LBD binder 0.6 and NPR2 activator 3.9.
For O=C1CN(C(=O)CN2CCN(S(=O)(=O)c3ccccc3)CC2)c2ccccc2N1 the results were aDG glyco up 0.0, NPR1 activator 3.5 and NPR2 activator 4.4.
Screening O=C(c1cc(-c2cccs2)on1)N1CCN(c2ccc(F)cc2)CC1 returned aDG glyco up -0.2, NPR1 activator -3.9, JMJD2C inh -4.0, NR3A LBD binder 12.7* and NPR2 activator -3.8.
CC1CCN(Cc2c(C(=O)N/N=C/c3ccc(OC(C)C)cc3)nnn2-c2nonc2N)CC1 was read as Lipid droplet -1.1, aDG glyco up 0.3, NPR1 activator 1.8, JMJD2C inh 8.7, NR3A LBD binder 7.4 and NPR2 activator -0.9.
O=C1CC(N(CCc2ccccc2)C(=S)Nc2ccccc2)C(=O)N1c1ccccc1 (stereo not drawn) was read as Lipid droplet -6.7, aDG glyco up 0.2, NPR1 activator -6.4, JMJD2C inh -2.0, NR3A LBD binder 16.8* and NPR2 activator -10.1.
For COc1cc(OC)cc(-c2cc3ccc(OC)cc3cn2)c1 the results were aDG glyco up -0.2, NPR1 activator 1.6, JMJD2C inh 11.5, NR3A LBD binder 9.0 and NPR2 activator -11.8.
Screening COc1ccc(C(C(=O)NC(C)(C)C)n2c(COc3ccc(C)cc3)nc3ccccc32)cc1 (stereo not drawn) returned aDG glyco up 0.0, NPR1 activator -20.1 and NPR2 activator -19.3.
`O=c1c2cc(Br)ccc2[nH]c(=S)n1Cc1ccccc1` gave Lipid droplet 4.8, aDG glyco up 0.6, NPR1 activator -1.4, JMJD2C inh 2.1, NR3A LBD binder 10.9* and NPR2 activator 2.0.
For CCOC(=O)C1CCCN(C(=O)CCNS(=O)(=O)c2cc(Br)cnc2N)C1 (stereo not drawn) the results were Lipid droplet 6.0, aDG glyco up 0.1, NPR1 activator -2.2, JMJD2C inh 3.7, NR3A LBD binder 2.0 and NPR2 activator -2.3.
`Fc1ccc2cc(C3=CCCCC3)ncc2c1` gave NPR1 activator -0.6 and NPR2 activator -3.8.
Screening CCC(c1nnnn1-c1c(C)cccc1C)N1CCN(c2ccccn2)CC1 (stereo not drawn) returned aDG glyco up 0.2, NPR1 activator -1.2 and NPR2 activator 3.3.
CCOc1ccc(NC(=O)Cn2nnc(-c3ccccc3NC(=O)c3cccs3)n2)cc1 was read as Lipid droplet 9.2, aDG glyco up 0.1, NPR1 activator -9.6, JMJD2C inh -1.4, NR3A LBD binder 15.0* and NPR2 activator -8.0.
Screening CCc1ccc(NC(=O)COc2ccc(/C=C(/C#N)c3nc4ccccc4[nH]3)cc2OC)cc1 returned Lipid droplet -6.3, aDG glyco up 0.0, NPR1 activator -1.0, JMJD2C inh 10.6, NR3A LBD binder 30.0* and NPR2 activator -2.5.
For CSc1ccc(S(=O)(=O)Nc2ccc(S(=O)(=O)Nc3ccc(C)cc3)cc2)cc1 the results were Lipid droplet -5.8, aDG glyco up 0.1, NPR1 activator -1.3, JMJD2C inh 47.1, NR3A LBD binder 24.7* and NPR2 activator 3.8.
For O=C(NCCc1ccc(F)cc1)C1CCN(C(=O)Nc2ccccc2)CC1 the results were aDG glyco up -0.2, NPR1 activator -0.2, JMJD2C inh 4.8, NR3A LBD binder -1.2 and NPR2 activator 1.3.
